# ChEMBL document CHEMBL1135836, “Cyclodextrin-derived host molecules as reversal agents for the neuromuscular blocker rocuronium bromide: synthesis and structure-activity relationships” (J Med Chem, 2002)
# Key:
# Format in all cases: functional
# Mus musculus [1] = species on record: Mus musculus; assay: In vitro reversal activity versus ~90% block by rocuronium in isolated mouse hemidiaphragm, expressed as effective conc.
# Mus musculus [2] = species on record: Mus musculus; assay: In vitro reversal activity versus ~90% block by rocuronium in isolated mouse hemidiaphragm, expressed as % of maximum reversal at 14.4 uM conc.
# Cavia porcellus [3] = assay: In vivo reversal activity versus ~90% block by rocuronium in guinea pig
# Method in brief: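 Male Dunkin-Hartley guinea pigs (600-900 g), anaesthetized ip with pentobarbitone 10 mg/kg plus urethane 1000 mg/kg, tracheotomized and ventilated. Continuous iv rocuronium infusion (~10 nmol kg-1 min-1) was raised to a steady 85-90% block. Increasing iv doses of agent were given cumulatively. ED50 = 50% recovery versus preblock twitch, by regression. Mean ± SEM of at least two experiments, or one.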
# Cavia porcellus [4] = assay: In vivo reversal activity versus ~90% block by rocuronium in guinea pig, expressed as % of maximum reversal at 7.3 umol/kg conc.
# Method in brief: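 Male Dunkin-Hartley guinea pigs (600-900 g) anaesthetized ip with pentobarbitone 10 mg/kg plus urethane 1000 mg/kg, tracheotomized and artificially ventilated. Continuous iv rocuronium bromide infusion (~10 nmol kg-1 min-1) raised until steady-state twitch block of 85-90%. Increasing single iv doses of reversal agent given by a separate catheter. Max reversal is peak twitch recovery versus preblock height at highest dose tested; means ± SEM, n ≥ 2 or single experiment.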
smiles,measurement,setting,value
CNC(=O)CSCC1O[C@@H]2O[C@@H]3C(CSCC(=O)NC)O[C@H](O[C@@H]4C(CSCC(=O)NC)O[C@H](O[C@@H]5C(CSCC(=O)NC)O[C@H](O[C@@H]6C(CSCC(=O)NC)O[C@H](O[C@@H]7C(CSCC(=O)NC)O[C@H](O[C@@H]8C(CSCC(=O)NC)O[C@H](O[C@@H]9C(CSCC(=O)NC)O[C@H](O[C@H]1C(O)C2O)C(O)C9O)C(O)C8O)C(O)C7O)C(O)C6O)C(O)C5O)C(O)C4O)C(O)C3O (some centres undefined),EC50,Mus musculus [1],6.4 µM
same,Max reversal,Mus musculus [2],79.6%
same,ED50,Cavia porcellus [3],1.54 µmol/kg
same,Max reversal,Cavia porcellus [4],102.2%
